Experimental data of several laboratories.
Each line is one published result; the experiments were not run side by side.

Nc1ncn([C@H]2C[C@H](O)[C@@H](CO)O2)c(=O)n1
AUC(0-t) (female C57BL/6 mouse, plasma; intravenous, 0.4 mg/kg): 182 ng·h/mL

Cc1c(C(=O)O)ccc2c3n(nc12)[C@@H]1[C@H](C3)N(CC2CC2)[C@@]2(C(=O)Nc3cc(Cl)ccc32)[C@H]1c1cccc(Cl)c1F
bioavailability (female mouse, plasma; oral, 5 mg/kg): 119%

CN1CCN(C(=O)[C@H](CCCN[C@@H]2C[C@H]2c2ccc(F)cc2)NC(=O)c2ccc(-n3ccnn3)cc2)CC1
AUC(0-t) (CD-1 mouse, plasma; oral, 10 mg/kg): 2.27 µM·h

CCN1CCN(Cc2ccc(NC(=O)c3ccc(C)c(NC(=O)c4cncc(-c5cccs5)c4)c3)cc2C(F)(F)F)CC1
AUC(0-inf) (mouse, plasma; intraperitoneal, 15 mg/kg, single dose): 1750 ng·h/mL

Cc1cc2sc(N)nc2c2cccnc12
AUC(0-t) (female BALB/c mouse, plasma; intraperitoneal, 30 mg/kg, single dose): 45500 ng·h/mL

Cc1c(C(=O)O)ccc2c3n(nc12)[C@@H]1[C@H](C3)N(CC2CC2)[C@@]2(C(=O)Nc3cc(Cl)ccc32)[C@H]1c1cccc(Cl)c1F
bioavailability (FVB mouse, plasma; oral, 10 mg/kg, single dose): 79%

CCOc1ccc(N(C)S(=O)(=O)c2cc(Cl)sc2C(=O)Nc2cc(Cl)cc(C(=O)O)c2)cc1OC
AUC(0-inf) (male C57BL/6 mouse, plasma; intraperitoneal, 10 mg/kg): 6100 ng·h/mL

Nc1ccc(/N=N/c2cccc(F)c2F)c(N)n1
bioavailability (male CD-1 mouse, plasma; intraperitoneal, 100 mg/kg): 261%

CNC(=O)c1ccc(N2C(=S)N(c3ccc(C#N)c(C(F)(F)F)c3)C(=O)C2(C)C)cc1F
bioavailability (male C57BL/6 mouse, plasma; oral, 0.0215 mmol/kg): 45%

CC1=NN(/C(=N/c2nnc(C)s2)Nc2ccc(C)c(C)c2)C(c2cc(F)c(F)c(F)c2)S1 (stereo not shown)
bioavailability (male CD-1 mouse, plasma; oral, 30 mg/kg): 13.4%

Cc1cc(-c2cn[nH]c2-c2cccc(OCc3cccc(C#N)c3)c2)cc(C)n1
bioavailability (mouse, plasma; oral, 200 mg/kg): 47%

CC(C)C[C@H](NC(=O)[C@@H]1COCCCCCC(=O)N2C[C@H](F)C[C@H]2C(=O)N1)C(=O)[C@@]1(C)CO1
bioavailability (male BALB/c mouse, plasma; oral, 150 mg/kg): ~10%

CN(C)C/C=C/C(=O)Nc1cc2c(Nc3ccc(F)c(Cl)c3)ncnc2cc1O[C@H]1CCOC1
half-life (chemical stability; PBS; 250 µM, pH 7.4): > 100 h
